Measured values as given in ChEMBL document CHEMBL4130355, “Development of a series of novel 4-anlinoquinazoline derivatives possessing quinazoline skeleton: Design, synthesis, EGFR kinase inhibitory efficacy, and evaluation of anticancer activities in vitro” (Eur J Med Chem, 2017).

Experiments:
[1] = target: T1, Epidermal growth factor receptor (Homo sapiens, UniProt P00533); conditions: HEK293, at 0.0001 µM
[2] = Antiproliferative activity against human CCC-HPF1 cells after 72 hrs by MTT assay; type: ADME, cell-based; conditions: CCC-HPF-1, 72 h
A549 [3] = test: Antiproliferative activity against human A549 cells at 10 uM after 72 hrs by MTT assay relative to control; type: functional
Outline: (§1)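 MTT assay in triplicate wells. Cells (2 × 10^3/well) were attached 24 h, then treated at 0.1, 1, 10, 50 or 100 µM for 24, 48 or 72 h. MTT added for 4 h, SDS solubilisation, absorbance at 570/650 nm. Inhibition = 1 − (OD treated − blank)/(OD control − blank). Reported as mean ± SD of three independent experiments.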

A549 [4] = test: Antiproliferative activity against human A549 cells at 100 uM after 24 hrs by MTT assay relative to control; type: functional
Outline: as §1

A549 [5] = test: Antiproliferative activity against human A549 cells at 50 uM after 72 hrs by MTT assay relative to control; type: functional
Outline: as §1

HepG2 [6] = test: Induction of apoptosis in human HepG2 cells assessed as late apoptotic cells at 10 uM after 48 hrs by Annexin V-FITC/propidium iodide double staining-based flow cytometry (reference value: 4.3%); type: functional
DU-145 = test: Antiproliferative activity against human DU145 cells after 72 hrs by MTT assay; type: functional, cell-based; conditions: DU-145, 72 h
HepG2 [7] = test: Cytotoxicity against human HepG2 cells at 2.5 uM after 48 hrs by LDH release assay (reference value: 100%); type: functional
Outline: (§2)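 LDH release. HepG2 cells at 1.0 × 10^5/well were incubated 24 h at 37 °C, then treated at 2.5–40 µM for 48 h. Cells lysed with 2% lysate for 1 h gave the full-release (100%) reference; medium-only cells were the low control. LDH in the supernatant was measured per kit. Triplicates, three independent repeats.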

HepG2 [8] = test: Induction of apoptosis in human HepG2 cells assessed as elevation in ROS levels after 48 hrs by DCFH-DA fluorescence-based spectrometry; type: functional, cell-based
Outline: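 HepG2 seeded at 5.0 × 10^5 cells/mL, 24 h at 37 °C in 5% CO2, then treated 48 h. Harvested cells were washed twice in ice-cold PBS and loaded with 10 µM DCFH-DA for 30 min at 37 °C. They were then trypsinized, washed and resuspended in ice-cold HBSS, and DCF fluorescence was read on a fluorescence spectrometer.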

HepG2 [9] = test: Cytotoxicity against human HepG2 cells at 10 uM after 48 hrs by LDH release assay (reference value: 100%); type: functional
Outline: as §2

HepG2 [10] = test: Induction of apoptosis in human HepG2 cells assessed as early apoptotic cells at 10 uM after 48 hrs by Annexin V-FITC/propidium iodide double staining-based flow cytometry (reference value: 8.7%); type: functional
HepG2 [11] = test: Antiproliferative activity against human HepG2 cells at 0.1 uM after 24 hrs by MTT assay realtive to control; type: functional
Outline: as §1

[12] = target: T1, Epidermal growth factor receptor; conditions: HEK293, at 1 pM
[13] = target: T1, Epidermal growth factor receptor; conditions: HEK293, at 10 pM
HepG2 [14] = test: Antiproliferative activity against human HepG2 cells at 100 uM after 72 hrs by MTT assay realtive to control; type: functional
Outline: as §1

HepG2 [15] = test: Antiproliferative activity against human HepG2 cells at 0.1 uM after 48 hrs by MTT assay realtive to control; type: functional
Outline: as §1

HepG2 [16] = test: Induction of mitochondrial membrane potential loss in human HepG2 cells assessed as mitochondrial membrane potential levels at 5 uM after 48 hrs by rhodamine-123 dye based FACS analysis (reference value: 90.4%); type: functional
HepG2 [17] = test: Induction of apoptosis in human HepG2 cells assessed as intracellular free Ca2+ levels at 10 uM after 48 hrs by FL1 channel/FACS analysis (reference value: 14.2%); type: functional
Outline: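 HepG2 seeded at 5.0 × 10^5 cells/mL, 24 h at 37 °C in 5% CO2, then treated 48 h (2.5–20 µM). Harvested cells were washed in ice-cold PBS and loaded with 4 µM Fluo-3/AM for 30 min. After trypsinizing, they were washed twice and resuspended in HEPES, and fluorescence was measured in the FL-1 channel by flow cytometry. Values are averages of at least three independent experiments.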

A549 [18] = test: Antiproliferative activity against human A549 cells at 50 uM after 48 hrs by MTT assay relative to control; type: functional
Outline: as §1

HepG2 [19] = test: Induction of apoptosis in human HepG2 cells assessed as caspase-3 activity at 20 uM after 48 hrs by colorimetric assay relative to control; type: functional
Outline: (§3)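 After 48 h treatment, HepG2 were rinsed in ice-cold PBS and lysed 1–1.5 h on ice in buffer with 1% DTT. Lysate was spun at 10,000×g for 1 min at 4 °C; supernatant protein was measured by Bradford. Supernatant was mixed with 2× reaction buffer (1% DTT) plus caspase-3 chromogenic peptide substrate, held 4 h at 37 °C, and read at 405 nm.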

HepG2 [20] = test: Antiproliferative activity against human HepG2 cells after 72 hrs by MTT assay; type: functional, cell-based; conditions: HepG2, 72 h
A549 [21] = test: Antiproliferative activity against human A549 cells after 48 hrs by MTT assay; type: functional, cell-based; conditions: A549, 48 h
Outline: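 MTT read-out. Cells seeded at 2 × 10^3/well, attached 24 h at 37 °C in 5% CO2, then exposed to 0.1–100 µM for 24, 48 or 72 h. MTT for 4 h, formazan dissolved in 10% SDS/NH4Cl for 10 h, absorbance at 570 nm corrected at 650 nm. % inhibition computed against untreated and blank wells. IC50 is the mean of at least three independent experiments.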

HepG2 [22] = test: Antiproliferative activity against human HepG2 cells at 50 uM after 72 hrs by MTT assay realtive to control; type: functional
Outline: as §1

[23] = target: T1, Epidermal growth factor receptor; conditions: HEK293, at 0.1 µM
HepG2 [24] = test: Cell cycle arrest in human HepG2 assessed as decrease in cell levels at G0/G1 phase after 48 hrs by propidium iodide-staining based flow cytometry; type: functional
Outline: (§4)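 HepG2 cells at 5.0 × 10^5/well were grown 24 h, then treated at 0, 2.5, 5.0 or 10.0 µM for 48 h alongside medium-only wells. Cells fixed in 70% ice-cold ethanol for ≥24 h, treated with RNase A at 37 °C for 30 min, then stained with propidium iodide for 30 min at 4 °C in the dark. DNA content read by flow cytometry. Average of at least three experiments.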

HepG2 [25] = test: Cell cycle arrest in human HepG2 assessed as accumulation at S phase at 10 uM after 48 hrs by propidium iodide-staining based flow cytometry (reference value: 21.46%); type: functional
Outline: as §4

HepG2 [26] = test: Induction of apoptosis in human HepG2 cells assessed as caspase-3 activity at 2.5 uM after 48 hrs by colorimetric assay relative to control; type: functional
Outline: as §3

T1 sequence (P00533 whole entry): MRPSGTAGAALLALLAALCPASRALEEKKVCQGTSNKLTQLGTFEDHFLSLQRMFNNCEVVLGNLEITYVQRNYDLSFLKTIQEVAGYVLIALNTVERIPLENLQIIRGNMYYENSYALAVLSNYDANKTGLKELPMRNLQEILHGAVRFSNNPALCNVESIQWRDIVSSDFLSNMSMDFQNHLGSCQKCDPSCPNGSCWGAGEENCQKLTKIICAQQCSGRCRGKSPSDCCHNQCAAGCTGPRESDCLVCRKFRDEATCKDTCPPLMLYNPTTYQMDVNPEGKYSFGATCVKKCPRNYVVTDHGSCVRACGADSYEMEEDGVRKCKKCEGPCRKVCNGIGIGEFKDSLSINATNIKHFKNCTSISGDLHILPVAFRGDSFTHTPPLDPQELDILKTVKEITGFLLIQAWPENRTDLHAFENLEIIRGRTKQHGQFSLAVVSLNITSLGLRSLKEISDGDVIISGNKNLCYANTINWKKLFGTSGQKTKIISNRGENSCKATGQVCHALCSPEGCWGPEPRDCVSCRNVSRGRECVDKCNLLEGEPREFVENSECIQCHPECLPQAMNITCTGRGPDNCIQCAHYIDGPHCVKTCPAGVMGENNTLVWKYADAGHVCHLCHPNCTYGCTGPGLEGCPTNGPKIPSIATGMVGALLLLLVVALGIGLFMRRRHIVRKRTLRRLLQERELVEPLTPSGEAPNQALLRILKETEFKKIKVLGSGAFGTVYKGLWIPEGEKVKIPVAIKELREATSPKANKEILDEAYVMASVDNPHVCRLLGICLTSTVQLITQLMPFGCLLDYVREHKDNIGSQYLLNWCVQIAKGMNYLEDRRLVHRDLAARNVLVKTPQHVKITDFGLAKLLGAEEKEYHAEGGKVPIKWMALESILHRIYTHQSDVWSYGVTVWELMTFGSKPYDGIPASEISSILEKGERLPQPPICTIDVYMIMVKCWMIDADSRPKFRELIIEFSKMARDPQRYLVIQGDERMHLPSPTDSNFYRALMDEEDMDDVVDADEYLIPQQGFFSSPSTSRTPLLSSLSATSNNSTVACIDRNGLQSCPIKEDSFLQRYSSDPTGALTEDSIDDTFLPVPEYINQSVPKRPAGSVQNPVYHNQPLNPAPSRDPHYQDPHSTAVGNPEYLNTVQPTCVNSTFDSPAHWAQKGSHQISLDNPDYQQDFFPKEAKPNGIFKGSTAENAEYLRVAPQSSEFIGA

Compound `COc1cc2c(Nc3ccc(C#N)cc3)ncnc2cc1OCCCN1CCC(c2ccccc2)CC1` has an inhibition [1] of 39.1%, an IC50 [2] of 28 µM and an Activity (A549 [3]) of 34.1%. It also gave an Activity (A549 [4]) of 91.8%, an Activity (A549 [5]) of 86.6% and an Activity (HepG2 [6]) of 0.1%. The IC50 (DU-145) was 6.79 µM, the Activity (HepG2 [7]) was 39.65% and the Activity (HepG2 [8]) was “Dose-dependent effect”. For the same compound, the Activity (HepG2 [9]) was 69.27%, the Activity (HepG2 [10]) was 98.6% and the Activity (HepG2 [11]) was 4.4%. For the same compound, the inhibition [12] was 16%, the inhibition [13] was 17.9% and the Activity (HepG2 [14]) was 101%. For the same compound, the Activity (HepG2 [15]) was 5.7%, the Activity (HepG2 [16]) was 87% and the Activity (HepG2 [17]) was 48.9%. For the same compound, the Activity (A549 [18]) was 75.5%, the Activity (HepG2 [19]) was 196% and the IC50 (HepG2 [20]) was 4.61 to 5.29 µM. It also gave an IC50 (A549 [21]) of 20.6 µM, an Activity (HepG2 [22]) of 96.5% and an inhibition [23] of 73.1%. The Activity (HepG2 [24]) was “Dose-dependent effect”, the Activity (HepG2 [25]) was 29.72% and the Activity (HepG2 [26]) was 138%.
